We go through seven molecules from ChEMBL document CHEMBL1136789, “Synthesis and biological evaluation of new 2-(4,5-dihydro-1H-imidazol-2-yl)-3,4-dihydro-2H-1,4-benzoxazine derivatives” (J Med Chem, 2003).

The source made the active and inactive calls. No cut-off for these calls is given here. A value given as a limit tells only on which side of the number the result lay.

Usually Ki stands for the equilibrium dissociation constant of an inhibitor or competing ligand from its target. Higher therefore signals lower affinity.

In assay [1] the test system is Rattus norvegicus. The assay can be described thus: Effect after 100 mg/kg, po, on heart rate in conscious spontaneously hypertensive rats. Type of assay: functional. Summed up:
(§1)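 Studied conscious 24 h after surgery. Dosed by oral gavage after ≥40 min stabilisation, n=6/group. Vehicle 0.5% carboxymethylcellulose, 5 mL/kg. MAP and HR recorded over 24 h. Output is the maximal change from baseline (mmHg, bpm, %). Repeated-measures ANOVA with Dunnett's tests.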

The subject of assay [2] is Rattus norvegicus. Put plainly: Effect at (25 mg/kg, ip) on heart rate in anesthetized spontaneously hypertensive rats. Type of assay: functional. In short, it runs like this: (§2)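 Adult male SHR anaesthetised with sodium pentobarbital 50 mg/kg ip, left carotid catheter filled with heparinised saline. BP and HR (HR from pulse pressure) stabilised ≥40 min before a single ip dose, n=6/group. Vehicle 0.5% carboxymethylcellulose in water, 2.5 mL/kg. Recorded over 90 min. Output is the maximal change in MAP (mmHg) and HR (bpm) from pre-dose baseline, also as %. Repeated-measures ANOVA with Dunnett's tests.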

Assay [3] has as its system Rattus norvegicus. The assay can be described thus: Effect after 100 mg/kg, po, on mean arterial blood pressure in conscious spontaneously hypertensive rats. It counts as functional. In short, it runs like this: as §1
Assay [4] in a line: In vitro alpha-2 adrenergic receptor binding affinity was determined on calf frontal cortex membrane preparation. It counts as tissue-based, Bos taurus.
Assay [5] concerns Rattus norvegicus. The assay can be described thus: Effect (25 mg/kg ip) on mean arterial blood pressure in anesthetized spontaneously hypertensive rats. It counts as functional. In short, it runs like this:
as §2

A short description of assay [6]: In vitro alpha-1 adrenergic receptor binding affinity was determined on calf frontal cortex membrane preparation. It counts as tissue-based, Bos taurus. Summed up:
(§3)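 Calf frontal cortex membranes (0.5 mg protein/mL) incubated 40 min at 25 °C with 0.5 nM [3H]prazosin in 50 mM phosphate buffer with 10 mM MgCl2. Competitors at 10^-9 to 10^-4 M. Nonspecific binding set with 10 µM phentolamine. Stopped by rapid vacuum filtration through glass fibre filters, then washed three times with ice-cold buffer. Ki reported.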

The test system of assay [7] is Rattus norvegicus. The assay can be described thus: Effect (25 mg/kg ip) on heart rate in anesthetized spontaneously hypertensive rats. Type of assay: functional. In short, it runs like this: as §2
Assay [8] has as its system Rattus norvegicus. Put plainly: Effect after 30 mg/kg, po, on mean arterial blood pressure in conscious spontaneously hypertensive rats. Type of assay: functional. In short, it runs like this:
as §1

In assay [9] the test system is Rattus norvegicus. The assay can be described thus: Effect after 10 mg/kg, po, on mean arterial blood pressure in conscious spontaneously hypertensive rats. It counts as functional. Summed up: as §1
The test system of assay [10] is Rattus norvegicus. Put plainly: Effect after 30 mg/kg, po, on heart rate in conscious spontaneously hypertensive rats. Type of assay: functional. Summed up: as §1
Assay [11] concerns Rattus norvegicus. The assay can be described thus: Effect after 10 mg/kg, po, on heart rate in conscious spontaneously hypertensive rats. It counts as functional. Summed up:
as §1

The subject of assay [12] is Rattus norvegicus. The assay can be described thus: Effect at 25 mg/kg, ip, on mean arterial blood pressure in anesthetized spontaneously hypertensive rats; lethal at 12.5 mg; toxic at 5 mg; inactive at 0.5 mg. Type of assay: functional, organism-based. Details: dose 25 mg/kg.
Assay [13] has as its target imidazoline I2 binding site (Oryctolagus cuniculus). Put plainly: In vitro binding affinity determined against imidazoline receptor I-2 using rabbit kidney preparation.
The test system of assay [14] is Rattus norvegicus. Put plainly: Effect after 25 mg/kg, po, on mean arterial blood pressure in conscious spontaneously hypertensive rats. It counts as functional. In short, it runs like this:
as §1

For assay [15], the target named is T1, Alpha-1A adrenergic receptor (Bos taurus, UniProt P18130).
T1 sequence (P18130 whole entry): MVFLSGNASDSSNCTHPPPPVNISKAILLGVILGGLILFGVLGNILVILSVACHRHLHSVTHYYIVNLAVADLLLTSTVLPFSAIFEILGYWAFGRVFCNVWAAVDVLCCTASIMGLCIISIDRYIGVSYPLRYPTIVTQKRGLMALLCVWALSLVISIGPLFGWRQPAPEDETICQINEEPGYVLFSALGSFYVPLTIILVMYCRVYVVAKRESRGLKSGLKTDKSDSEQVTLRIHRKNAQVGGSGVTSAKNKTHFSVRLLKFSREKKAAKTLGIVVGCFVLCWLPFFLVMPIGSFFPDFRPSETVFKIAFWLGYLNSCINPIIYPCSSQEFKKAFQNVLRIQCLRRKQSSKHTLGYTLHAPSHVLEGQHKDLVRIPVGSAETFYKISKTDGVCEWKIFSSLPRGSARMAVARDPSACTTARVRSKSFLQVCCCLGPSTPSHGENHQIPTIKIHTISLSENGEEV
The assay can be described thus: In Vitro Alpha-1 adrenergic receptor binding affinity on calf frontal cortex membrane preparation. It counts as tissue-based. In short, it runs like this: as §3

Assay [16] has as its system Rattus norvegicus. The assay can be described thus: Effect after 25 mg/kg, po, on heart rate in conscious spontaneously hypertensive rats. Type of assay: functional. In short, it runs like this: as §1

For `CN1CC(C2=NCCN2)Oc2ccc(F)cc21` (stereo in doubt; 4h), the “Max delta HR” value in assay [1] is recorded as -61 beats min-1; in [2], -139 beats min-1; in assay [10] it was -43 beats min-1; in [11] it was 25 beats min-1. Besides, the Variation in assay [1] was -18%; in assay [3] it was -44%; in assay [5] it was -36%; in assay [7], -44%; in [8] it was -29%; in assay [9], -18%. In addition, the values for the Variation in assay [10] and in assay [11] were -12% and 7%, respectively. The “Max delta MAP” value is given as -81 mmHg in assay [3], -6 mmHg in assay [5], -56 mmHg in [8] and -34 mmHg in assay [9]. In addition, the inhibition constant Ki in assay [4] came to 104 nM; in assay [6] it was 5910 nM.

As to `Cc1cc(C)c2c(c1)N(C)CC(C1=NCCN1)O2` (centres undefined), the inhibition constant (Ki) in assay [4] was 12.4 nM; in assay [6], greater than 1000 nM. Moreover, the “Max delta MAP” value in assay [12] is “inactive”. Moreover, the Variation result in assay [12] was “inactive”.

`Cc1ccc2c(c1)N(C)CC(C1=NCCN1)O2` (centres undefined): the “Max delta HR” value is given as -77 beats min-1 in assay [1], -127 beats min-1 in assay [2], -32 beats min-1 in assay [10] and -11 beats min-1 in assay [11]. For the same molecule, the Variation in [1] is -23%; in [3], -28%; in [5], -175%; in assay [7], -37%; in assay [8], -23%; in [9] it was -10%. Also, the Variation is recorded as -10% in assay [10] and -3% in assay [11]. Besides, the “Max delta MAP” value is -53 mmHg in assay [3], -32 mmHg in [5], -43 mmHg in assay [8] and -18 mmHg in assay [9]. For the same molecule, the inhibition constant Ki in assay [4] was 70 nM; in [13] it was 1.99 nM; in assay [6], greater than 1000 nM.

For `CN1CC(C2=NCCN2)Oc2ccccc21` (centres undefined), the “Max delta HR” value in assay [2] is -148 beats min-1; in assay [16], -97 beats min-1. The Ki is 74 nM in [4] and 1100 nM in assay [15]. The “Max delta MAP” value in assay [5] is listed as -36 mmHg; in assay [14], -65 mmHg. Also, the Variation in assay [5] is reported as -21%; in [14], -36%; in assay [7] it was -44%; in assay [16], -26%.

`c1ccc(CN2CC(C3=NCCN3)Oc3ccccc32)cc1` (centres undefined): the “Max delta HR” value in assay [2] is on record as -21 beats min-1. Also, the Ki was 1300 nM in assay [4], 1600 nM in assay [13] and 3500 nM in assay [6]. Moreover, the “Max delta MAP” value in assay [5] is given as -4 mmHg. Moreover, the Variation in [5] was -2%; in [7], -7%.

Consider `c1cc2c3c(c1)OC(C1=NCCN1)CN3CC2` (centres undefined), for which the “Max delta HR” value in [2] was -103 beats min-1; in [10] it was -94 beats min-1; in assay [11], -50 beats min-1. Further, the Ki in assay [4] was 28.6 nM; in [6], greater than 10000 nM. Further, the “Max delta MAP” value in [5] is listed as -56 mmHg; in [8], -48 mmHg; in assay [9], -19 mmHg. In addition, the Variation in assay [5] is on record as -30%; in assay [7], -25%; in assay [8], -25%; in assay [9], -10%; in assay [10], -27%; in assay [11] it was -14%.

`CCCN1CC(C2=NCCN2)Oc2ccccc21` (centres undefined): in assay [2], the “Max delta HR” value was -90 beats min-1. Moreover, the Ki in assay [4] was 132 nM; in assay [13] it was 160 nM; in [6], greater than 10000 nM. The “Max delta MAP” value in assay [5] is -26 mmHg. Further, the Variation is given as -14% in [5] and -27% in assay [7].
